# Measured values from PubChem BioAssay AID463079 (The Scripps Research Institute Molecular Screening Center, 2010).
# The campaign covered roughly 330,000 compounds. About 2,000 (0.61%) were called active.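 How the source made its calls: active means inhibition above that plate's mean sample inhibition plus 3 SD (cut at about 26% in these data); inactive means the rest.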 What follows is part of a selection rich in actives, with near analogues and random picks from the rest.
# Assay: nonselective Gq signaling inhibition in CHO cells – cell-based, fluorescence, Fluo-8 calcium dye, counter-screen for OX1R antagonist project, primary screen (AID 463079);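 further: 0% = ATP-challenged DMSO wells and 100% = DMSO wells without ATP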
# Conditions: parental CHO-K1, ATP-induced calcium, Fluo-8 fluorescence; at 5.6 µM; active compounds read high
# How it was run: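 Test system: untransfected parental CHO cell line; also added: ATP stimulus; dosing: 5.6 µM, single dose; signal: calcium-sensitive Fluo-8 fluorescence; measure: percent inhibition of ATP-evoked calcium rise, normalized to controls; benchmarks: low control ATP plus DMSO, high control DMSO only; replication: one well per compound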
row,SMILES,inhibition
1,Cc1ccc(N(CC(=O)Nc2cc(C)cc(C)c2)S(=O)(=O)c2cccc3nonc23)cc1,-11.6% (inactive)
2,CCOC(=O)c1sc(NC(=O)CSc2nc(C)cc(C(F)(F)F)n2)c(C#N)c1C,4.56% (inactive)
3,COc1ccc(-n2c(C)cc(C(=O)CSc3nnc(-c4cccs4)o3)c2C)cc1,40.8% (active)
4,O=C(O)c1ccccc1CSc1nc2ccccc2s1,-0.85% (inactive)
5,CCC(C(=O)Nc1ccc(C(C)C)cc1)c1ccccc1 (configuration not stated),54% (active)
6,CC[n+]1cc(C)ccc1/C=C/c1ccc(N(C)C)cc1,51.9% (active)
7,Cc1ccccc1S(=O)(=O)N1[C@@H](c2cccc(Cl)c2)C(C(=O)O)=CC[C@H]1c1ccc(Cl)cc1,-5.28% (inactive)
8,CC(=O)c1c(C)oc2ccc(NS(=O)(=O)c3ccc(C(=O)O)cc3)cc12,7.03% (inactive)
9,COc1cc(/C=C2/SC(=S)N(Cc3ccccc3)C2=O)cc(OC)c1O,27.6% (inactive)
10,O=[N+]([O-])c1c(NCCO)cc(Sc2nc3ccccc3s2)c2nonc12,77.3% (active)
11,COc1ccc(S(=O)(=O)Nc2cccnc2)c(Cl)c1Cl,-1.47% (inactive)
12,CN(C)CCN(Cc1ccccc1)S(=O)(=O)c1csc(C(N)=O)c1,-12.9% (inactive)
13,Cc1cc(C)n(CCC(=O)N2CCN(S(=O)(=O)c3ccc(C)c(C)c3)CC2)n1,-19% (inactive)
14,COc1ccc(N2CCC(CNC(=S)Nc3c(C)cccc3C)C2)cc1 (configuration not stated),-5.49% (inactive)
15,S=C(NCCC1=CCCCC1)Nc1ccccc1,6.17% (inactive)
16,CCOC(=O)C1CCN(CC(=O)Nc2ccc(OC)c(S(=O)(=O)N3CCCCC3)c2)CC1,-13.3% (inactive)
17,Cc1cc(C)c(-c2c(O)c3ccccc3n(C)c2=O)c(C)c1,-6.96% (inactive)
18,CC(C)(C)C(=O)NNC(=O)c1ccc(Oc2cc(Cl)cc(Cl)c2)o1,0.38% (inactive)
19,CC(C)(C)OC(=O)NCCCCCNC(=O)c1nc[nH]c1C(=O)NCc1ccccc1,-30.4% (inactive)
20,CC(=O)c1c(C)[nH]c(C(=O)COc2ccc3c(C)cc(=O)oc3c2)c1C,1.48% (inactive)
21,CC[C@]1(O)C[C@@H]2CN(CCc3c([nH]c4ccccc34)[C@@](C(=O)OC)(c3cc4c(cc3OC)N(C)[C@H]3[C@@](O)(C(=O)OC)[C@H](OC(C)=O)[C@]5(CC)C=CCN6CC[C@]43[C@@H]65)C2)C1,-20.6% (inactive)
22,COc1ccc(CC(=O)Nc2nc(-c3ccc(F)c(F)c3)cs2)cc1OC,55.3% (active)
23,NNC(=O)C1CC(O)CN1S(=O)(=O)c1ccc(Cl)cc1 (configuration not stated),-12.3% (inactive)

row,SMILES,inhibition
1,N#C/C(=C/c1ccc(Cl)cc1)NC(=O)c1ccccc1,50.3% (active)
2,O=C(Cn1ccc2cc(S(=O)(=O)N3CCCC3)ccc21)NCc1ccccc1,-3.13% (inactive)
3,CC[C@]1(C(=O)OC)[C@H]2C(=O)N(Cc3ccccc3)C(=O)[C@H]2[C@H]2CN=C(SCc3ccccc3)N21,-23.1% (inactive)
4,CC(=O)Nc1ccc(S(=O)(=O)Oc2ccc(/C=N/N=C3/NC(=O)C(CC(=O)O)S3)cc2)cc1 (configuration not stated),-3.01% (inactive)
5,CCOC(=O)c1c(C)[nH]c(C(=O)OCC(=O)c2ccc(OC)cc2OC)c1C,-26.3% (inactive)
6,CCOC(=O)N1CCN(C(=O)C2CCN(Cc3ccc(OC)cc3OC)CC2)CC1,-15.1% (inactive)
7,CCC1(c2ccccc2)NC(=O)N(CC(=O)Nc2ccccc2C(=O)NC2CCCC2)C1=O (configuration not stated),-8.29% (inactive)
8,CC(=O)c1ccc(NC(=S)NC(=O)CC(C)C)cc1,7.82% (inactive)
9,Cc1ccc(OCC(=O)Nc2ccccc2C(=O)NC2CC2)cc1,-12.7% (inactive)
10,CC(NS(=O)(=O)c1ccccc1)c1n[nH]c(=S)n1-c1ccccc1 (configuration not stated),9.34% (inactive)
11,C=C(Br)CN1CCN(CC(=C)Br)CC1,4.29% (inactive)
12,Cc1cc(OCC(=O)NC2CCN(C)CC2)ccc1[N+](=O)[O-],-4.54% (inactive)
13,Cc1ccc(NC(=O)CN(C)CC(=O)Nc2cccc(F)c2)cc1[N+](=O)[O-],68.4% (active)
14,CC(=O)c1c(C)[nH]c(C(=O)OCC(=O)Nc2c(C)cccc2C)c1C,-7.2% (inactive)
15,CC(C)CNC(=O)c1cc(-c2ccc(Br)cc2)on1,-10.3% (inactive)
16,CC[C@]1(C(=O)OC)[C@H]2C(=O)N(Cc3ccccc3)C(=O)[C@H]2[C@H]2CN=C(SCc3ccc(Cl)cc3)N21,-19.6% (inactive)
17,O=C(CN1CCN(S(=O)(=O)c2cc(Cl)ccc2Cl)CC1)c1ccc(O)c(O)c1,-11.1% (inactive)
18,CN1CCc2nc(SC(C(=O)O)c3ccccc3)c(C#N)c(-c3cccs3)c2C1 (configuration not stated),-2.58% (inactive)
19,COc1cc(C(=O)N2C(=O)c3cccc(N)c3C2=O)cc(OC)c1OC,-9.7% (inactive)
20,O=C(O)CCN1C(=O)CC2(CCCCC2)C1=O,6.17% (inactive)
21,COc1ccccc1NC(=O)/C=C/C(N)=O,-0.46% (inactive)
22,CSCCC(C(=O)NC1=NCCS1)N1C(=O)c2ccccc2C1=O (configuration not stated),1.01% (inactive)
23,CCc1ccccc1N1C(=O)C2C3CC(=O)C(c4ccccc43)C2C1=O (configuration not stated),29.8% (active)

row,SMILES,inhibition
1,COc1cc(C(=O)NCCOC(=O)c2cccc(N(C)C)c2)cc(OC)c1OC,-13.3% (inactive)
2,CC(C)OCCCNc1ncnc2c1[nH]c1ccc(F)cc12,58.6% (active)
3,COc1ccc(C(=O)NC2CCCc3c2cnn3-c2cccc(C)c2C)c(OC)n1 (configuration not stated),40.4% (active)
4,Cc1ccccc1C(=O)NC(=S)NC1CC1,-11.8% (inactive)
5,O=C1C=C(c2cccc(Cl)c2)C[C@@H](c2ccc(F)cc2)C1,-24% (inactive)
6,CCCC(C)NC(=O)C1CCN(C(=O)C2CC(=O)N(c3ccc(C)cc3)C2)CC1 (configuration not stated),-8.45% (inactive)
7,O=C1OCCN1C(=O)[C@H]1[C@H](c2ccccc2)C(c2ccc(F)cc2)=NN1c1ccccc1,-16.7% (inactive)
8,Cc1cccc(NC(=O)C2CC(=O)OC23CCCC3)c1 (configuration not stated),-13.3% (inactive)
9,Cc1cc(OC(=O)c2ccc(Cl)cc2)cc(=O)n1C,-3.96% (inactive)
10,c1ccc(-c2cc3c(NCC4COc5ccccc5O4)ncnc3s2)cc1 (configuration not stated),2.37% (inactive)
11,O=C(Nc1cccc(F)c1)N1C2CCC1CC(O)(c1cccnc1)C2 (configuration not stated),-8.22% (inactive)
12,COC(=O)CNS(=O)(=O)c1ccc(OC)cc1,4.49% (inactive)
13,CC(C)CC(CC(C)C)=NNC(=O)c1ccc(CSc2nncn2C)cc1,-6.24% (inactive)
14,COc1ccc(C(=O)OCC(=O)c2cc(C)n(CC3CCCO3)c2C)cc1[N+](=O)[O-] (configuration not stated),-4.71% (inactive)
15,Cc1ccc(C(=O)OC2CCCN(C)C2)cc1 (configuration not stated),-15% (inactive)
16,COC(=O)c1ccccc1Sc1c(/C=N/OCc2ccc(Cl)cc2)c(C(F)(F)F)nn1C,-7.11% (inactive)
17,COc1cc(OC)c2c(-c3cccc(-c4cccc(N)c4)c3)cc(=O)oc2c1,-15.7% (inactive)
18,O=C(/C=C/c1ccc(F)cc1)Nc1cccc(S(=O)(=O)Nc2cccc(C(F)(F)F)c2)c1,-1.97% (inactive)
19,CC1(C)Oc2ccc(C(=O)N3CCOCC3)cc2N(CC(=O)Nc2ccccc2)C1=O,-10.5% (inactive)
20,CCC(C)NC(=O)C1c2ccccc2Oc2ccccc21 (configuration not stated),-11.6% (inactive)
21,O=C(COC(=O)c1ncc(Cl)c(Cl)c1Cl)NCc1cccs1,-15.5% (inactive)
22,CCCOC(=O)c1[nH]c2c(c1C)C(=O)CC(c1cc(OC)c(OC)c(OC)c1)C2 (configuration not stated),33.7% (active)
23,O=C(NCCC(=O)N1O[C@@H]2C=C[C@H]1C2)OCC1c2ccccc2-c2ccccc21,-10.5% (inactive)

row,SMILES,inhibition
1,CC(=O)c1c(C)[nH]c(C(=O)OCC(=O)Nc2sc3c(c2C#N)CCCC3)c1C,33.6% (active)
2,CCSc1nsc(NC(=O)Nc2cccc(C(C)=O)c2)n1,66.5% (active)
3,O=C(CSc1ncn[nH]1)Nc1nsc(-c2ccccc2)n1,0.25% (inactive)
4,CC1CC(C)CN(C(=O)COC(=O)c2ccc3ncsc3c2)C1 (configuration not stated),-8.36% (inactive)
5,CCOC(=O)C1=C(C)N(C[C@@H]2CC[C@@H](Cc3ccc(-c4ccccc4)cc3)O2)C(=O)NC1c1ccc([N+](=O)[O-])cc1 (some centres not stated),-13.7% (inactive)
6,CCOc1cccc(C(=O)Nc2nnc(-c3cccs3)s2)c1,-10.2% (inactive)
7,NS(=O)(=O)c1ccc(CCNC(=O)c2ccc(Cl)cc2[N+](=O)[O-])cc1,-1.67% (inactive)
8,CC(NC(=O)C1CCCN(S(=O)(=O)c2ccc(-n3cnnn3)cc2)C1)c1ccc(F)cc1 (configuration not stated),-12.5% (inactive)
9,C/C(=N/OC(=O)c1cccc(C(F)(F)F)c1)c1cnccn1,-5.36% (inactive)
10,Cc1ccnc(-n2sc3ccccc3c2=O)n1,46.3% (active)
11,C=CCOc1cccc(C2C(C(=O)c3ccc(C)o3)=C(O)C(=O)N2c2nnc(C)s2)c1 (configuration not stated),35.4% (active)
12,CCCCn1c(SCc2ncc(-c3ccccc3)o2)nc2cc(S(N)(=O)=O)ccc21,36.6% (active)
13,Cc1cc(C)c2nc(SCC(=O)N(C)C3CCS(=O)(=O)C3)cc(C)c2c1 (configuration not stated),-7.05% (inactive)
14,COc1cc(OC)c(-n2cc(-c3ccc(Cl)cc3)[nH]c2=O)cc1Cl,39.3% (active)
15,Cc1ccc(NC(=O)CSc2cccc3cccnc23)c(C)c1,0.17% (inactive)
16,CCCCCCCCCCOC(=O)Cn1c(COc2cccc(OC)c2)[n+](C)c2ccccc21,43.2% (active)
17,C[C@@H](NC(=O)OC(C)(C)C)c1nnc(S(=O)(=O)Cc2ccccc2)o1,51.1% (active)
18,CCc1ccccc1NC(=O)c1ccc2snnc2c1,-1.87% (inactive)
19,S=C(NCC1COc2ccccc2O1)Nc1ccc(Br)cc1 (configuration not stated),1.75% (inactive)
20,CCCCn1c(SCC(=O)N2CCCC2=O)nc2cc(S(N)(=O)=O)ccc21,-0.51% (inactive)
21,CCC(C)N(C(=O)CSc1nnnn1-c1ccccc1OC)C1CCS(=O)(=O)C1 (configuration not stated),-20% (inactive)
22,Oc1cc(O)c2c(c1)OC(c1ccc(O)c(O)c1)C(O)C2 (configuration not stated),-0.43% (inactive)
23,CCCCN1C(=O)C(=O)N(CC(=O)Nc2cccc(C(C)=O)c2)C1=O,-9.38% (inactive)
